Screening results (PubChem)
Shown is part of a subset that was picked to be rich in hits.
HCT116 bCat-KO: beta-catenin-lacking colon tumor cell growth suppression | actives 1.5% (n = 140,000) | HCT116 beta-catenin knockout viability, CellTiter-Glo, 60 h; active compounds read low | viability, % at 10 µM | AID 818;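 active = viability at or under a set limit, the compound median less 4 SD, cut at about 6% in these data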;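 note: 0% = Hyamine 1622 control at 20 µM and 100% = untreated cell control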
HUVEC inhibit: human endothelial cell proliferation inhibition; actives 1.1% (n = 86,000); viability, % at 10 µM (by protocol); HUVEC proliferation, CellTiter-Glo luminescence, 72 h; active compounds read low; AID 648;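 active = viability at or below 30%; inactive = viability above 30%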;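 note: 100% = median luminescence of DMSO-only cell control wells on each plate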
Lung fibro prol: blocks proliferation of human lung fibroblasts; LL 47 human lung fibroblast viability, ATP luminescence; active compounds read low; viability, % at 10 µM; actives 1.1% (n = 85,000); AID 719;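 active = viability at or below 50% in the single dose screen; inactive = viability above 50%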;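 note: compound exposure lasted 72 h before the ATP readout; 100% = median luminescence of untreated cell-only wells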
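Benchmarks: Cell-only wells, no compound | Test system: LL 47 human lung fibroblasts, passage 12 or lower | Input: 1,150 cells/well | Measured by: CellTiter-Glo luminescence measuring cellular ATP | Medium: IMEM, 15% FBS supplement | Schedule: Overnight attachment after seeding, then 72 h compound exposure at 37 °C | Doses: Compound addition at 0.1% DMSO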
H69AR growth 86K: growth inhibitors of human H69AR lung tumor cells; H69AR lung tumor viability, ATP luminescence, 72 h; active compounds read low; viability, % at 10 µM; actives 6% (n = 85,000);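 active = viability at or below 40%; inactive = viability above 40%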;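 note: multidrug resistant small cell line overexpressing MRP-1 efflux transporter; 100% = mean luminescence of untreated control wells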
HCT116 PTEN-null: PTEN-deleted cell growth suppression. HCT116 PTEN-null viability, CellTiter-Glo, 60 h; active compounds read low. viability, % at 10 µM. actives 1.2% (n = 140,000). AID 827;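 active = viability at or below a set limit, 4 SD under the median of all tested compounds, cut at about 3.7% in these data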;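 note: PTEN knockout HCT116 line with beta catenin targeted HCT116 as companion control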
* marks the source's active call; other numbers are inactive results; / = no result given.

SMILES	HCT116 bCat-KO	HUVEC inhibit	Lung fibro prol	H69AR growth 86K	HCT116 PTEN-null
Cc1cc(C)c(S(=O)(=O)n2c([N+](=O)[O-])cnc2C)c(C)c1	94	/	/	/	94
CCCCCn1c(=NC(=O)c2ccco2)c(C(=O)OCC)cc2c(=O)n3ccccc3nc21	78	92	89	27*	76
CCOC(=O)/C(=C\c1cccc(O)c1)c1nc2sc(C)c(C)c2c(=O)[nH]1	58	/	/	/	52
CNC(=O)c1c(O)c2cccc3c2n(c1=O)CC3	/	102	95	103	/
CCOc1ccc(Br)cc1C1C(C(=O)OC)=C(N)Oc2cc(N(C)C)ccc21 (configuration not stated)	17	46	57	25*	14
O=C(NC(NCc1cccnc1)C(Cl)(Cl)Cl)c1cccc2ccccc12 (configuration not stated)	65	/	/	/	66
Cc1c(NC(=S)NC(=O)c2cc3ccccc3o2)c(=O)n(-c2ccccc2)n1C	94	/	/	/	94
Cc1ccc(-n2ncc3c(NCc4ccc5c(c4)OCO5)ncnc32)c(C)c1	61	89	68	28*	60
O=C(NCC(c1cccs1)N1CCOCC1)c1cc([N+](=O)[O-])ccc1Cl (configuration not stated)	87	/	/	/	91
CCOc1ccc2[nH]c(=O)c(CN(CCc3ccccc3)C(=O)N3CCCC3)cc2c1	70	/	/	/	66
COc1ccccc1NC(=O)c1oc2ccccc2c1NC(=O)c1cc(OC)c(OC)c(OC)c1	/	41	71	22*	/
CCOC(=O)CCCNC(=O)COC(=O)c1ccc(O)cc1	88	/	/	/	99
N#Cc1c(NC(=O)CSc2ncn[nH]2)sc2c1CCCCC2	84	79	79	28*	85
O=C(CSc1nc2ncc(Br)cc2[nH]1)Nc1ccc2c(c1)OCO2	84	75	104	2.5*	95
CCCCNS(=O)(=O)c1ccc(NC(=O)c2c(-c3ccccc3Cl)noc2C)cc1	14	69	71	33*	15
Clc1ccc(OCCCNCc2ccccc2)c(Br)c1	1.2*	/	/	/	1.7*
CN(c1cccc(NC(=O)CN(c2cccc(Cl)c2)S(=O)(=O)c2ccccc2)c1)S(C)(=O)=O	72	/	/	/	74
COc1ccc(C(=O)N2c3ccccc3C=CC2C#N)cc1 (configuration not stated)	28	/	/	/	38
Cc1c(CC(C)C)nc(N)c(C#N)c1-c1ccccc1	70	84	92	24*	70
c1ccc(Nc2cc(Nc3ccccc3)[nH]n2)cc1	84	80	85	71	86
O=C(/C=C/c1ccccc1)c1ccccc1	2.1*	78	86	1.5*	2.0*
CCOC(=O)c1c(C)nc2c(c1-c1ccc(Cl)cc1)C(=O)CC(C)(C)C2	80	/	/	/	82
O=c1c2c3nc4ccccc4nc3n(CCN3CCOCC3)c2ncn1CCN1CCOCC1	/	94	104	85	/
C=CCOC(=O)c1sc(N2C(=O)c3oc4ccccc4c(=O)c3C2c2ccco2)nc1C (configuration not stated)	/	35	58	17*	/
CCOC(=O)COC(=O)c1ccc(Oc2cc(C)nc(SC)n2)cc1	85	97	100	95	102
SMILES	HCT116 bCat-KO	HUVEC inhibit	Lung fibro prol	H69AR growth 86K	HCT116 PTEN-null
CCOc1cccc(CNc2ccc(O)cc2)c1OCc1ccc(Cl)cc1	0.8*	/	/	/	1.9*
Cc1ccc(C)c(N2CCN(CCCNC(=O)Cn3cc4c(n3)CCCCC4)CC2)c1	2.1*	22*	84	50	1.7*
C=CCc1c(C)c(C#N)c2nc3ccccc3n2c1NCCN(C)C	84	99	96	33*	91
O=c1nccc(NCc2ccco2)[nH]1	90	107	107	103	94
C/C(=N/Nc1ccc(C(=O)O)cc1)c1ccc(O)c(O)c1O	87	/	/	/	91
O=C(COC(=O)c1cccc(S(=O)(=O)N2CCc3ccccc32)c1)Nc1ccc(Cl)cn1	85	/	/	/	87
O=c1[nH]c(CN2CCCCC2)nc2c1C1(CCCC1)Cc1ccccc1-2	/	92	98	94	/
